The record followed here is ChEMBL document CHEMBL4613315, “Design of First-in-Class Dual EZH2/HDAC Inhibitor: Biochemical Activity and Biological Evaluation in Cancer Cells” (ACS Med Chem Lett, 2020).

Assay [1] has as its target T1, Histone-lysine N-methyltransferase EZH2 (Homo sapiens, UniProt Q15910). Kind of assay: Inhibition of EZH2 in human U937 cells assessed as H3K27me3 level at 50 uM in presence of vorinostat incubated for 96 hrs by Western blot analysis (reference value: 1). It counts as cell-based. As to conditions: U-937. The method, boiled down:
(§1)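 U937 leukemia cells given EZH2 inhibitor 50 μM together with HDAC inhibitor 0.5 μM; Western blot at 96 and 120 h for H3K27me3 or acetyl-H3, actin as loading control; densitometry normalized to loading control then to DMSO vehicle.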

In assay [2] the target is T1, Histone-lysine N-methyltransferase EZH2. Kind of assay: Inhibition of EZH2 in human RH4 cells assessed as H3K27me3 level at 50 uM in presence of vorinostat incubated for 72 hrs by Western blot analysis (reference value: 1). It counts as cell-based. The procedure, abridged:
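RH4 cells co-treated with EZH2 inhibitor at 50 μM plus HDAC inhibitor at 0.15 μM; Western blot after 72 or 96 h for H3K27me3 or acetyl-tubulin, vinculin loading control; densitometry normalized to loading control then DMSO vehicle.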

For assay [3], the target named is T2, Histone deacetylase (Homo sapiens) (UniProt Q13547+O15379+Q9UBN7+Q92769+Q9UQL6+Q8WUI4+Q9BY41+Q96DB2+P56524+Q9UKV0+Q969S8). The assay is described as follows: Inhibition of HDAC in human U937 cells assessed as Ac-H3 level at 50 uM in presence of vorinostat incubated for 96 hrs by Western blot analysis (reference value: 1). As to conditions: U-937. It is filed as cell-based. The procedure, abridged: as §1

The target of assay [4] is T1, Histone-lysine N-methyltransferase EZH2. Kind of assay: Inhibition of EZH2 in human U937 cells assessed as H3K27me3 level at 50 uM in presence of vorinostat incubated for 120 hrs by Western blot analysis (reference value: 1). To be noted: U-937. It counts as cell-based. The procedure, abridged:
as §1

Assay [5] concerns the target T2, Histone deacetylase (Homo sapiens). The assay is described as follows: Inhibition of HDAC in human U937 cells assessed as Ac-H3 level at 50 uM in presence of vorinostat incubated for 120 hrs by Western blot analysis (reference value: 1). As to conditions: U-937. It counts as cell-based. The procedure, abridged: as §1
The nature of assay [6]: Cell cycle arrest in human RH4 cells assessed as subG1 accumulation at 28 uM incubated for 72 hrs by propidium iodide staining based flow cytometry (reference value: 1.9 %). It counts as functional.
The species entered for a further assay is Homo sapiens. Kind of assay: Cell cycle arrest in human RH4 cells assessed as increase in subG1 accumulation incubated for 72 hrs by propidium iodide staining based assay. It is filed as functional.
A further assay deals with U-87MG ATCC. Kind of assay: Upregulation of E-cadherin levels in human U87 cells at 5 to 25 uM incubated for 24 hrs by Western blot analysis. It counts as functional, cell-based. The procedure, abridged:
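U87 glioblastoma cells treated 24 h at 5, 10 and 25 μM with DMSO control; E-cadherin and Snail probed by Western blot, tubulin as loading control.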

Another assay relates to U-937. The assay is described as follows: Cell cycle arrest in human U937 cells assessed as subG1 accumulation at 25 uM incubated for 72 hrs by propidium iodide staining based flow cytometry (reference value: 4.9 %). It counts as functional.

The source made the active and inactive calls. No cut-off for these calls is given here.

T1 sequence (Q15910 whole entry, looked up): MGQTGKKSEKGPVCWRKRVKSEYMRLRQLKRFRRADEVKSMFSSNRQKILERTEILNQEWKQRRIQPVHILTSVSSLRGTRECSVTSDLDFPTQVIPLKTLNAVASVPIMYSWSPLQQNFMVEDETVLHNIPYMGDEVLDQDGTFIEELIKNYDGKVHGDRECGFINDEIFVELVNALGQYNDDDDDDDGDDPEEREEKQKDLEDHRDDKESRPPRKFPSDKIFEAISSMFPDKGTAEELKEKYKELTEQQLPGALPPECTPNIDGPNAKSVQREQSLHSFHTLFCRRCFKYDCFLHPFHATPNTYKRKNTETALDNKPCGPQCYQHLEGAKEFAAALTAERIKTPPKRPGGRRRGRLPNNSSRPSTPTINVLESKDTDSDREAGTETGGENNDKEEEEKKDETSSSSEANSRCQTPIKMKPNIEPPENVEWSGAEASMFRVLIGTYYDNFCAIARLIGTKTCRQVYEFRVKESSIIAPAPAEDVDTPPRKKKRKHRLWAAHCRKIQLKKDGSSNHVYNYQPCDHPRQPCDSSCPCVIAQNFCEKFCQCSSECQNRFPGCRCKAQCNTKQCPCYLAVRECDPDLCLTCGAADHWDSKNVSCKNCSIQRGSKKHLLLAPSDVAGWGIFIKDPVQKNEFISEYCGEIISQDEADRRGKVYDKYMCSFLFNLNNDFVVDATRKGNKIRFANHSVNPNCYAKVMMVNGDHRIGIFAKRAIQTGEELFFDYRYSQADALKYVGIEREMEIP

Consider `Cc1cc(C)c(CNC(=O)c2cc(C)n(-c3ccccc3)c2C)c(=O)[nH]1`, for which the fold change (FC) amounted to 1.1 in [1]; 0.02 in assay [2]; 2.1 in [3]; 0.6 in assay [4]; 0.8 in assay [5].
Regarding `Cc1cc(C)c(CNC(=O)c2cc(C)n(-c3cccc(NC(=O)CCCCCCC(=O)NO)c3)c2C)c(=O)[nH]1`, the Activity in assay [6] was 28.1%; in the assay filed under Homo sapiens it was “Dose-dependent effect”; in the assay on U-937, 36.1%. In addition, the result in the assay with U-87MG ATCC was Active.
